Calls of active or inactive are those of the source. No cut-off for these calls is given here.
Tests used:
Type in all cases: cell-based
[1] = target: RAC-beta serine/threonine-protein kinase (Homo sapiens) (UniProt P31751); assay: Inhibition of AKT2 phosphorylation in human PC3 cells at 14 uM after 12 to 24 hrs by Western blot analysis
Outline: (§1)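 Immunoblotting of PC-3 lysates for procaspase 8, procaspase 9 and phosphorylated Akt1, 2 and 3 after treatment at 14 µM, with samples collected at different time points.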

[2] = target: RAC-alpha serine/threonine-protein kinase (Homo sapiens) (UniProt P31749); assay: Inhibition of AKT1 phosphorylation in human PC3 cells at 14 uM after 12 to 24 hrs by Western blot analysis; outline: as §1
Sequence of RAC-alpha serine/threonine-protein kinase (Homo sapiens) (P31749 whole entry): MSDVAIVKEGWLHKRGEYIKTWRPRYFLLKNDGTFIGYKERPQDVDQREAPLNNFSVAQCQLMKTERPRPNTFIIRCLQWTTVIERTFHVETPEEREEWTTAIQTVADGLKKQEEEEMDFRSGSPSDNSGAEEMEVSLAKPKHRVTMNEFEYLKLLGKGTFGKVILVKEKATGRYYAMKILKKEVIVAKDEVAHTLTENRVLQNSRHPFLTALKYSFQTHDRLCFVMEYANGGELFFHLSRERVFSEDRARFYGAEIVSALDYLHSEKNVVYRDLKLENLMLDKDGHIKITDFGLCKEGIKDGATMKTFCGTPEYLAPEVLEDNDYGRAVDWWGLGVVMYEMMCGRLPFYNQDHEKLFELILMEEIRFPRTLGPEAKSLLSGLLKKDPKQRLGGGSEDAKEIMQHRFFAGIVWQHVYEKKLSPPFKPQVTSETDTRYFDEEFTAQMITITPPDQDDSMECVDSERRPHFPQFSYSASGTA

[3] = target: RAC-gamma serine/threonine-protein kinase (Homo sapiens) (UniProt Q9Y243); assay: Inhibition of AKT3 phosphorylation in human PC3 cells at 14 uM after 12 to 24 hrs by Western blot analysis; outline: as §1
Sequence of RAC-gamma serine/threonine-protein kinase (Homo sapiens) (Q9Y243 whole entry): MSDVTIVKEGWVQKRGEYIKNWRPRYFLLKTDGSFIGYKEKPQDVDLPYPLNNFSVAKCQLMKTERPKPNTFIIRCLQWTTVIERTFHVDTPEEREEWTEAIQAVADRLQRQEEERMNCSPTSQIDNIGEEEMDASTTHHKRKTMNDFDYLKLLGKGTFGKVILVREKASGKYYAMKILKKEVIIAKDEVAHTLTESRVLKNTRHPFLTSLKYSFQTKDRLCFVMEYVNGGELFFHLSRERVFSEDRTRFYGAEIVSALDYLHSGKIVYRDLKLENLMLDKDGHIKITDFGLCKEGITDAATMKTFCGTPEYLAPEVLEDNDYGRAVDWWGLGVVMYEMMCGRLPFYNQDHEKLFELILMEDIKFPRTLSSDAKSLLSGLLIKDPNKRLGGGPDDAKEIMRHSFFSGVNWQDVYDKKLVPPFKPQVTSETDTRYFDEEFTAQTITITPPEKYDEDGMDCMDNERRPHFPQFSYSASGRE

Sequence of RAC-beta serine/threonine-protein kinase (Homo sapiens) (P31751 whole entry): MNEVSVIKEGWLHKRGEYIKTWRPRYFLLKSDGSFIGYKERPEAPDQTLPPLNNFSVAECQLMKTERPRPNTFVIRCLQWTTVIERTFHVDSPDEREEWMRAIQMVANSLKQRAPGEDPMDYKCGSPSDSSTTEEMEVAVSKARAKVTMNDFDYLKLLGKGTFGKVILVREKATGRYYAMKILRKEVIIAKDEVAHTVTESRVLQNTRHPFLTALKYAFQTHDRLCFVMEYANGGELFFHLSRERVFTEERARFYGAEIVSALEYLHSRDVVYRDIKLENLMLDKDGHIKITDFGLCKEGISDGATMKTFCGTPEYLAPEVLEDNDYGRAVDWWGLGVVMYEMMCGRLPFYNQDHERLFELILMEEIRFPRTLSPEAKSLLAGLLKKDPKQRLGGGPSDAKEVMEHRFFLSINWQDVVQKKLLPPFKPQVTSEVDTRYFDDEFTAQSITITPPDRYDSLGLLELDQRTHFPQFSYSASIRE

- inhibition [1]: Active
- inhibition [2]: Active
- inhibition [3]: Active
Structure (SMILES): CSc1c(C(=O)c2ccc(Br)cc2)c(N)c2ccccc2c1C#N

— ChEMBL document CHEMBL4219193, “Synthesis, biological evaluation and molecular docking study of 1-amino-2-aroylnaphthalenes against prostate cancer” (Bioorg Med Chem Lett, 2018)
